# From article PMC5280578 (Journal of neurosurgery, 2016)
# “And” between values parts separate entries of the source, which are not always exact repeats. Identical values can stand only once. Like-named read-outs stand apart in the source and are kept apart here.
# Columns and labels:
# U87-MG cells [1] = conditions: in vitro; cited from earlier work
# GBM flank xenografts = conditions: ISA27 alone; cited from earlier work
# [2] = rats; administration for 10 days; effects reversible; cited from earlier work
# [3] = monkeys; administration for 10 days; effects reversible; cited from earlier work
# U87-MG flank xenografts = assay: Efficacy in ectopic U87-MG flank xenografts; format: in vivo, NSG mice; conditions: 5 mg/kg TMZ, 100 mg/kg nutlin3; 2 treatment cycles
# Outline: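 NSG mice received 4 × 10^6 U87-MG cells in the right flank. At approximately 150 mm3, tumor-bearing mice were randomized into cohorts of 6–8. Dosing was oral: vehicle, 5 mg/kg TMZ, 100 mg/kg racemic nutlin3, or the combination, for 2 treatment cycles. Caliper measurements were taken twice weekly, and volume = (α2 × β)/2 (α shorter, β longer dimension). Data are mean ± SEM.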
# [4] = tested on: GBM10 intracranial tumors; assay: Survival in orthotopic intracranial GBM10 xenograft model; format: in vivo, NSG mice
# [5] = format: in vivo, NSG mice; conditions: peripheral blood, three cycles
# U87-MG cells [6] = assay: Western blot analysis of target proteins and cell cycle markers; format: cell-based, human
# Outline: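 U87-MG cells were treated with vehicle, 25 μM TMZ, 5 μM nutlin3a, or the combination for 24 h or 72 h. RIPA lysates were resolved on 4–20% SDS-PAGE and transferred to nitrocellulose. Primary antibodies were used at 1:1000 and HRP secondaries at 1:5000, with chemiluminescent film detection. Densitometry was normalized to loading control and expressed relative to vehicle. Six independent experiments at 24 h; two at 72 h.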
# GBM10 flank tumors = assay: Western blot analysis of GBM10 flank tumor lysates; format: in vivo, NSG mice; conditions: 66 mg/kg TMZ, 100 mg/kg nutlin3a, 3 consecutive days; for MDM2 and p53 levels in tumors: 2 hours after last dose
# Outline: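 NSG mice received 5 × 10^6 GBM10 cells in the right flank. At approximately 200 mm3, mice were dosed orally for 3 consecutive days with vehicle, 66 mg/kg TMZ, 100 mg/kg nutlin3a (methylcellulose/Tween 80), or the combination. Tumors were harvested 2 h after the last dose. Lysates were made in RIPA buffer with protease/phosphatase inhibitors, run on 4–20% SDS-PAGE, and transferred to nitrocellulose. Detection was by HRP-chemiluminescence, with densitometry normalized to loading control.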
# [7] = Pharmacokinetic analysis of nutlin3 in NSG mice; format: in vivo
# Outline: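 Racemic nutlin3 was given orally to NSG mice. Plasma was collected, flash-frozen and kept at −80°C. Drug was recovered by liquid-liquid extraction and quantified by HPLC-MS/MS (API 4000) to derive pharmacokinetic parameters.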
# [8] = Nutlin3 concentration in U87-MG flank xenografts; format: in vivo, NSG mice; conditions: 4 hours postadministration
# Outline: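 Tumors from NSG mice bearing U87-MG flank xenografts were collected 4 h after oral nutlin3 dosing. A vehicle-treated tumor served as background control. Samples were flash-frozen and stored at −80°C. Nutlin3 was recovered by liquid-liquid extraction and quantified by HPLC-MS/MS (API 4000), with caylin as internal standard. Two tumor samples were analyzed.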
# [9] = Dose-response curves of nutlin enantiomers; conditions: nutlin3a vs nutlin3b; data not shown
# [10] = Nutlin3a concentrations in normal brain and intracranial tumor tissue; format: in vivo, NSG mice; conditions: 100 mg/kg nutlin3a; 4 hours
# Outline: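 NSG mice carried GBM10, GBM43 or SK28 melanoma cells implanted stereotactically in the right cerebral hemisphere. At 21 days post-implantation, mice received 100 mg/kg nutlin3a orally; tumor-free mice were dosed likewise. After 4 h, plasma and brains were collected and the tumor area was excised. Samples were frozen at −80°C, extracted by liquid-liquid extraction, and assayed by HPLC-MS/MS. Each point is one mouse.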
# GBM10 cells [11] = assay: Wound-healing assay; format: cell-based, human; conditions: 25 μM TMZ, 10 μM nutlin3a; 12 hours
# Outline: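 GBM10 monolayers at 80–90% confluence were scratched with a pipette tip. Debris was washed off with medium, cells were rinsed in serum-free DMEM, and the gap was photographed at hour 0. Cells were then cultured in DMEM with 10% FBS containing vehicle, 25 μM TMZ, 10 μM nutlin3a, or the combination for 12 h. The marked gap was imaged every 2 h and its width measured. Three repeats.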
# GBM10 cells [12] = assay: Matrigel invasion assay; format: cell-based, human; conditions: 25 μM TMZ, 10 μM nutlin3a; 8 hours
# U87-MG cells [13] = assay: Apoptosis assay; format: cell-based, human; conditions: 25 μM TMZ, 1.25 or 5 μM nutlin3a; Day 5 posttreatment
# Outline: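 U87-MG cells were treated with vehicle, 25 μM TMZ, 1.25 or 5 μM nutlin3a (DMSO stock diluted in medium), or TMZ/nutlin3a combinations. TMZ was dissolved in PBS or medium and used immediately. On Day 5 post-treatment, cells were stained with Annexin V-FITC and 7-AAD. Early apoptotic and late apoptotic/necrotic fractions were quantified by flow cytometry.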
# GBM10 cells [14] = assay: Western blot analysis of target proteins and cell cycle markers; format: cell-based, human
# Outline: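 Cultured GBM10 cells were treated with vehicle, 25 μM TMZ, 10 μM nutlin3a, or the combination for 72 h (cell-cycle markers). A second set received 200 μM TMZ plus 2 μM nutlin3a for 24, 48 or 72 h. RIPA lysates were run on 4–20% SDS-PAGE and transferred to nitrocellulose. Primary antibodies were used at 1:1000 and HRP secondaries at 1:5000, with chemiluminescent detection. Densitometry was normalized to loading control relative to vehicle (24 h: 3 independent experiments).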
# [15] = murine bone marrow; cited from earlier work
# [16] = 25 μM TMZ, 5 μM nutlin3a, 24 hours
compound,measurement,setting,value
O=C1[C@@H]2CS[C@@]3(C(=O)Nc4ccccc43)N2C(=O)N1Cc1ccc(Cl)cc1 [ISA27],Interaction with TMZ to kill U87-MG cells,U87-MG cells [1],synergized
same,Growth of GBM flank xenografts,GBM flank xenografts,inhibited growth
CCOc1cc(C(C)(C)C)ccc1C1=N[C@@](C)(c2ccc(Cl)cc2)[C@@](C)(c2ccc(Cl)cc2)N1C(=O)N1CCN(CCCS(C)(=O)=O)CC1 [RG7112],Platelet production,[2],decreased platelet production
same,Platelet production,[3],decreased platelet production
"Cn1nnc2c(C(N)=O)ncn2c1=O [TMZ, temozolomide]",Tumor growth / tumor volume compared with vehicle,U87-MG flank xenografts,significant decrease in tumor volume
same,Survival compared with vehicle or nutlin3a,"[4]; 66 mg/kg TMZ once daily, 100 mg/kg nutlin3a, 2 cycles, p < 0.05",significantly increased
same,Increase in survival compared with vehicle-treated mice,[4]; three 5-day cycles,approximately 13%
same,White and red blood cell counts compared with vehicle-treated mice,[5]; Day 30 and Day 43,significant decrease
same,Platelets,[5]; Day 30 only,significantly decreased
same,"Levels of total p53, p53 (S15) and MDM2",U87-MG cells [6]; [16],increased
same,APE1 level,U87-MG cells [6]; 72 hours,decreased
same,p53 (S15) levels in tumors,GBM10 flank tumors,increased
same,MDM2 and p53 levels in tumors,GBM10 flank tumors,increased
COc1ccc(C2=N[C@@H](c3ccc(Cl)cc3)[C@@H](c3ccc(Cl)cc3)N2C(=O)N2CCNC(=O)C2)c(OC(C)C)c1 [nutlin3],Cmax,"[7]; NSG, mouse, in vivo, po",20400 ng/mL and 37 µM
same,Tmax,"[7]; NSG, mouse, in vivo, po",1 h
same,Vd/F,"[7]; NSG, mouse, in vivo, po",0.113 L
same,half-life,"[7]; NSG, mouse, in vivo, po",4.5 h
same,Cl/F,"[7]; racemic nutlin3, NSG mice",0.29 mL/min
same,Nutlin3 in U87-MG flank xenografts,[8],detected
same,Tumor growth / tumor volume compared with vehicle,U87-MG flank xenografts,significantly slowed tumor growth
COc1ccc(C2=N[C@@H](c3ccc(Cl)cc3)[C@@H](c3ccc(Cl)cc3)N2C(=O)N2CCNC(=O)C2)c(OC(C)C)c1 [nutlin3a],Relative potency of enantiomers,[9],more potent enantiomer
same,Nutlin3a levels in brain tumor tissues versus normal brain tissue,[10],higher levels
same,"Survival of mice with intracranial GBM tumors, single agent","[4]; 100 mg/kg nutlin3a twice daily, 2 consecutive 5-day cycles",did not increase survival
same,GBM10 migration,GBM10 cells [11],significantly inhibited
same,GBM10 invasion,GBM10 cells [12],significantly inhibited
same,Early and late apoptotic/necrotic cells compared with control or TMZ alone,U87-MG cells [13],significant increases
same,"Cell cycle arrest by cell cycle–specific markers (pRb S780, pHH3, TopoIIα)","U87-MG cells [6]; 5 μM nutlin3a, 25 μM TMZ, 72 hours",arrested in G0/G1
same,"Levels of total p53, p53 (S15) and MDM2",U87-MG cells [6]; [16],increased
same,p21 levels,U87-MG cells [6]; [16],increased
same,APE1 level,U87-MG cells [6]; 72 hours,decreased
same,"Cell cycle arrest by cell cycle–specific markers (pRb S780, pHH3, TopoIIα)","GBM10 cells [14]; 10 μM nutlin3a, 25 μM TMZ, 72 hours",arrested in G0/G1
same,MDM2 and p21 levels,"GBM10 cells [14]; 200 μM TMZ, 2 μM nutlin3a, 24 hours",significantly increased
same,MDM2 and p53 levels in tumors,GBM10 flank tumors,increased
same,Nutlin3a detected in bone marrow,[15],low levels
